# Experimental data: ChEMBL document CHEMBL3792346, “Thiazolino 2-Pyridone Amide Inhibitors of Chlamydia trachomatis Infectivity” (J Med Chem, 2016); call rule not given here
# How the values were obtained:
# [1] = Cytotoxicity against human HeLa cells assessed as cell viability at 25 uM after 48 hrs by resazurin assay relative to control; type: cell-based; conditions: read-out: Activity
# Method in brief: (§1)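 Uninfected HeLa seeded in RPMI, next day switched to colorless DMEM with 10% FBS, 2 mM glutamine; compounds added in triplicate, 48 h at 37 °C; resazurin added, 3 h at 37 °C dark; fluorescence ex 535/em 595 nm; cell-free wells with compound check direct resazurin reduction; mean of three experiments in triplicate, SD over nine replicates.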
# [2] = system: Chlamydia trachomatis; experiment: Antimicrobial activity against Chlamydia trachomatis serovar LGV-L2 infected in human HeLa cells assessed as decrease in relative inclusion forming units measured 44 to 48 hrs post infection by DAPI staining-based assay; type: functional, organism-based
# Method in brief: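 HeLa229 cells infected with serovar LGV-L2 at MOI 0.3; compounds in DMSO added at 1 hpi as 8-step halving dilutions from 2 to 0.0156 µM; after 44-48 h, osmotic lysis with cold water, SPG restored, lysate 10-fold serially diluted onto fresh HeLa; after 44-48 h, methanol-fixed, anti-Chlamydia/FITC stained, IFUs counted by automated scanner relative to DMSO; EC50 by nonlinear regression, ≥3 independent experiments.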
# [3] = system: Chlamydia trachomatis; experiment: Antimicrobial activity against Chlamydia trachomatis serovar D infected in human HeLa cells assessed as decrease in relative inclusion forming units measured 44 to 48 hrs post infection by DAPI staining-based assay; type: functional, organism-based
# [4] = Effect on growth of Lactobacillus crispatus CCUG 27076A at 50 uM after 48 hrs
# Method in brief: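 L. crispatus CCUG 27076A in MRS broth at 37 °C, 5% CO2; overnight culture diluted 1:20 and grown 48 h with 50 µM compound or 1% DMSO.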
# [5] = system: Escherichia coli; experiment: Effect on growth of Escherichia coli MW100 at 50 uM incubated for 8 hrs measured every hour during incubation; type: organism-based; conditions: in vivo
# Method in brief: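 E. coli MW100 overnight LB cultures at 37 °C diluted to OD600 0.05 in LB with DMSO or 50 µM compound; grown 8 h with OD600 read hourly and visual inspection; triplicate.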
# [6] = 1-octanol-potassium phosphate buffer distribution co-efficient, log D of the compound incubated overnight at pH 7.4 by shake-flask method
# [7] = system: Chlamydia trachomatis; experiment: Antimicrobial activity against Chlamydia trachomatis serovar LGV-L2 infected in human HeLa cells assessed as concentration require to reduce relative inclusion forming units by 95% after 48 hrs; type: functional
# Method in brief: (§2)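 HeLa cells infected with LGV-L2 at MOI 0.1-0.5; compounds added at 1 hpi, tested at 2.5 µM then 5 or 10 µM or 1, 0.5, 0.25, 0.1 µM; after ~48 h, osmotic lysis, SPG restored, 10-fold dilutions reinfect fresh HeLa; IFUs counted by automated imaging versus DMSO; Reinfect95 = lowest concentration consistently giving 95% IFU reduction; ≥2 experiments in triplicate.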
# [8] = system: Candida albicans; experiment: Effect on growth of Candida albicans SC314 at 50 uM measured every 2 hrs by microscopy; type: organism-based; conditions: in vivo
# Method in brief: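 C. albicans SC314 grown overnight at 30 °C, diluted to OD600 0.05, grown to OD600 0.2, then compound added at 10 and 50 µM and grown to saturation; sampled every 2 h for microscopic yeast:hyphal ratio.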
# [9] = Cytotoxicity against human HeLa cells assessed as cell viability at 10 uM after 48 hrs by resazurin assay relative to control; type: cell-based; conditions: read-out: Activity; method in brief: as §1
# [10] = Dissociation constant, pKa of the compound by UV-visible spectrophotometry; type: physicochemical
# Method in brief: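 Spectrophotometric titration: 2–5 µL of 10 mM DMSO stock in phosphate buffer with 20-50% (wt/wt) methanol cosolvent and ISA water; titrated pH 2-12 high to low under argon at 25 ± 1 °C, UV–vis spectra by D-PAS; electrode blank-calibrated pH 1.8-12.0 each run; precipitation monitored at 500 nm.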
# [11] = system: Chlamydia trachomatis; experiment: Antimicrobial activity against Chlamydia trachomatis serovar LGV-L2 infected in human HeLa cells measured 44 to 48 hrs post infection by DAPI staining-based assay; type: functional, organism-based
# [12] = system: Chlamydia trachomatis; experiment: Antimicrobial activity against Chlamydia trachomatis serovar A infected in human HeLa cells at 10 uM measured 44 hrs post infection relative to control; type: functional
# [13] = system: Chlamydia trachomatis; experiment: Antimicrobial activity against Chlamydia trachomatis serovar LGV-L2 infected in human HeLa cells at 10 uM measured 44 hrs post infection relative to control; type: functional
# [14] = system: Chlamydia trachomatis; experiment: Antimicrobial activity against Chlamydia trachomatis serovar D infected in human HeLa cells at 10 uM measured 44 hrs post infection relative to control; type: functional
# [15] = 1-octanol-potassium phosphate buffer partition co-efficient, log P of the compound incubated overnight by shake-flask method; type: physicochemical
# Method in brief: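 Miniaturized shake-flask: 1-octanol pre-saturated with 0.1 M potassium phosphate pH 7.4 and buffer pre-saturated with octanol mixed 1:3 and 1:6; compound added from 10 mM DMSO stock; rotated overnight at rt, centrifuged 3500 rpm 30 min; each phase diluted in 60% acetonitrile with warfarin internal standard, quantified by UHPLC-MS/MS against 1-1000 nM external curve; ketoconazole control.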
# [16] = system: Chlamydia trachomatis; experiment: Drug uptake in Chlamydia trachomatis serovar LGV-L2 inclusion infected in human HeLa cells at 1 uM coadministered with 8-Cyclopropyl-7-(naphthalen 1-ylmethyl)-5-oxo-N-(3-methylphenyl)-2,3-dihydro-5H-[1,3]thiazolo[3,2-a]pyridine-3-carboxamide after 48 hrs by laser confocal microscopy; type: ADME, organism-based
# Method in brief: (§3)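 Infected HeLa (LGV-L2, MOI 0.5) given 1 µM fluorescent analogue alone or with equimolar competitor, added together directly after infection and kept to end; fixed, anti-MOMP stained, confocal imaged with identical settings; fluorescence per inclusion divided by inclusion area in >40 inclusions; two-tailed t-test; ≥2 independent experiments.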
# [17] = system: Chlamydia trachomatis; experiment: Antimicrobial activity against Chlamydia trachomatis serovar LGV-L2 infected in human HeLa cells at 2.5 uM after 48 hrs; type: functional; method in brief: as §2
# [18] = system: Chlamydia trachomatis; experiment: Drug uptake in Chlamydia trachomatis serovar LGV-L2 inclusion infected in human HeLa cells at 1 uM after 48 hrs by laser confocal microscopy; type: ADME, organism-based
# Method in brief: (§4)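 HeLa on coverslips infected with LGV-L2 at MOI 0.5 in HBSS; after 60 min, fresh medium with fluorescent compound or BODIPY control (1 µM) added, left to 48 hpi; PBS-washed, 4% paraformaldehyde fixed, Triton-permeabilized, BSA-blocked, anti-MOMP/rhodamine stained; confocal imaging, 60× oil, Z-stack projections; ≥2 independent experiments.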
# [19] = system: Chlamydia trachomatis; experiment: Drug uptake in Chlamydia trachomatis serovar LGV-L2 inclusion infected in human HeLa cells at 1 uM coadministered with 6-Amino-8-cyclopropyl-7-(naphthalen-1-ylmethyl)-5-oxo-N-phenyl-2,3-dihydro-5H-[1,3]thiazolo[3,2-a]pyridine 3-carboxamide after 48 hrs by laser confocal microscopy; type: ADME, organism-based; method in brief: as §3
# [20] = system: HeLa; experiment: Drug uptake in human HeLa cells infected with Chlamydia trachomatis serovar LGV-L2 at 1 uM after 48 hrs by laser confocal microscopy; type: ADME, cell-based; method in brief: as §4
Compound,"viability at 48 h, 25 µM [1] [%]",Activity [7] [µM],"viability at 48 h, 10 µM [9] [%]",further results
Nc1c(Cc2cccc3ccccc23)c(C2CC2)c2n(c1=O)C(C(=O)Nc1ccccc1)CS2 (centres undefined),98,0.25,101,EC50 [2]: 59 nM; EC50 [3]: 58 nM; Activity [4]: Non-toxic; Activity [5]: Non-toxic; logD [6]: 4.3; Activity [8]: Non-toxic; pKa [10]: 2.4
Cc1ccc(NC(=O)C2CSc3c(C4CC4)c(Cc4ccc(Cl)cc4)c(N)c(=O)n32)cc1 (centres undefined),102,2.5,101,EC50 [2]: 266 nM; EC50 [3]: 270 nM
Nc1c(Cc2cccc3ccccc23)c(C2CC2)c2n(c1=O)C(C(=O)Nc1ccncn1)CS2 (centres undefined),88,2.5,99,
O=C(Nc1ccccc1)c1csc2c(C3CC3)c(Cc3cccc4ccccc34)cc(=O)n12,73,2.5,87,EC50 [11]: 1250 nM; EC50 [2]: 254 nM; fold change (FC) [12]: >=10000; fold change (FC) [13]: >=10000; fold change (FC) [14]: >=10000; logP [15]: 5
Cc1cccc(NC(=O)C2CSc3c(C4CC4)c(Cc4cccc5ccccc45)cc(=O)n32)c1 (centres undefined),100,1,99,EC50 [2]: 102 nM
Cc1cccc(NC(=O)C2CSc3c(C4CC4)c(Cc4cccc5ccccc45)c(N)c(=O)n32)c1 (centres undefined),97,1,98,EC50 [2]: 147 nM; EC50 [3]: 124 nM
CC1=CC(C)=[N+]2C1=C(CCc1cc(=O)n3c(c1C1CC1)SCC3C(=O)Nc1cccc(C)c1)c1c(C)cc(C)n1[B-]2(F)F (centres undefined),,,,Drug uptake [16]: Not Active; Activity [17]: >95%; Drug uptake [18]: Active; Drug uptake [19]: Not Active
COc1ccc(NC(=O)C2CSc3c(C4CC4)c(Cc4cccc5ccccc45)cc(=O)n32)cc1 (centres undefined),,2.5,100,
O=C(O)c1c(Cc2cccc3ccccc23)c(C2CC2)c2n(c1=O)C(C(=O)Nc1ccccc1)CS2 (centres undefined),,> 10,103,
NS(=O)(=O)c1ccc(NC(=O)C2CSc3c(C4CC4)c(Cc4cccc5ccccc45)cc(=O)n32)cc1 (centres undefined),,10,95,
O=C(C1CSc2c(C3CC3)c(Cc3cccc4ccccc34)cc(=O)n21)N1CCCCC1 (centres undefined),,>10,86,
O=C(C1CSc2c(C3CC3)c(Cc3cccc4ccccc34)cc(=O)n21)N1CCOCC1 (centres undefined),,>10,90,
Cc1ccc(NC(=O)C2CSc3c(C4CC4)c(Cc4ccc(Cl)cc4)cc(=O)n32)cc1 (centres undefined),,1,89,
O=C(NC1CCCCC1)C1CSc2c(C3CC3)c(Cc3cccc4ccccc34)cc(=O)n21 (centres undefined),,10,88,
CC1=CC(C)=[N+]2C1=C(C)c1c(C)cc(C)n1[B-]2(F)F,,,,Drug uptake [20]: Not Active; Drug uptake [18]: Not Active
Cc1ccc(NC(=O)C2CSc3c(C4CC4)c(Cc4cccc(C)c4C)cc(=O)n32)cc1 (centres undefined),,1,95,
CNC(=O)C1CSc2c(C3CC3)c(Cc3cccc4ccccc34)cc(=O)n21 (centres undefined),,10,93,
O=C(Nc1ccc(F)cc1)C1CSc2c(C3CC3)c(Cc3cccc4ccccc34)cc(=O)n21 (centres undefined),,2.5,98,
Cc1ccc(NC(=O)C2CSc3c(C4CC4)c(Cc4cccc5ccccc45)cc(=O)n32)cc1 (centres undefined),,2.5,97,
Cc1ccc(NC(=O)C2CSc3c(C4CC4)c(Cc4cccc5ccccc45)c(N)c(=O)n32)cc1 (centres undefined),98,0.25,98,EC50 [2]: 140 nM; EC50 [3]: 99 nM
O=C(Nc1ccccc1F)C1CSc2c(C3CC3)c(Cc3cccc4ccccc34)cc(=O)n21 (centres undefined),,2.5,96,
O=C(Nc1cccnc1)C1CSc2c(C3CC3)c(Cc3cccc4ccccc34)cc(=O)n21 (centres undefined),,10,77,
O=C(Nc1ccccc1)[C@@H]1CSc2c(C3CC3)c(Cc3cccc4ccccc34)c(CN3CCOCC3)c(=O)n21,,5,99,
O=C(Nc1ccc(Cl)cc1)C1CSc2c(C3CC3)c(Cc3cccc4ccccc34)cc(=O)n21 (centres undefined),,2.5,94,
Cc1cccc(Cc2cc(=O)n3c(c2C2CC2)SCC3C(=O)Nc2ccccc2)c1C (centres undefined),,2.5,91,
Cc1ccc(NC(=O)C2CSc3c(C4CC4)c(Cc4cccc(C)c4C)c(N)c(=O)n32)cc1 (centres undefined),102,1,101,EC50 [2]: 281 nM; EC50 [3]: 274 nM
